Values after ≈ are worked out from the molar mass of the structure shown.
Assays:
Assay type in all cases: functional
[1] = test system: Acinetobacter baumannii; assay: Antimicrobial activity against Acinetobacter baumannii isolate 43 harboring GyrA Ser83-Leu mutation at pH 5.8
Method in brief: (§1)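 Agar dilution MIC on Mueller-Hinton agar. For the acidic condition, HCl was added to bring the agar to pH 5.8 before pouring the antibiotic plates, and the pH was checked after the agar set. The standard condition was pH 7.2. Both drugs' plates were made the same day from fresh medium, and MICs were read at the same time.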

[2] = test system: Acinetobacter baumannii; assay: Antimicrobial activity against Acinetobacter baumannii isolate 21 harboring GyrA Ser83-Leu mutation at pH 7.2
Method in brief: (§2)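 MIC by agar dilution on Mueller-Hinton agar under standard conditions (pH 7.2), against isolates with characterized gyrA/parC genes. Agar pH was checked after solidifying. Plates for both drugs were prepared the same day from freshly made media, and MICs were determined simultaneously with the pH 5.8 set.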

[3] = test system: Acinetobacter baumannii; assay: Antimicrobial activity against Acinetobacter baumannii isolate 30 harboring GyrA Ser83-Leu mutation at pH 5.8
Method in brief: (§3)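 MIC by agar dilution on Mueller-Hinton agar acidified to pH 5.8 with HCl before antibiotic-containing plates were poured. Agar pH was rechecked once the agar had solidified. Isolates had characterized gyrA/parC genes. Plates for both drugs were made the same day from fresh media, and MICs were read in parallel with the standard-pH set.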

[4] = test system: Acinetobacter baumannii; assay: Antimicrobial activity against Acinetobacter baumannii isolate 63 harboring GyrA Ser83-Leu and ParC Glu84-Lys mutation at pH 7.2
Method in brief: (§4)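 Agar dilution MIC on Mueller-Hinton agar under standard conditions (pH 7.2). Antibiotic-containing plates were made the same day from freshly prepared medium. Agar pH was checked after solidifying. Both fluoroquinolones were tested simultaneously against A. baumannii isolates with characterized gyrA/parC genes. MICs are in μg/ml.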

[5] = test system: Acinetobacter baumannii; assay: Antimicrobial activity against Acinetobacter baumannii isolate 27 harboring GyrA Ser83-Leu mutation at pH 5.8; method in brief: as §3
[6] = test system: Acinetobacter baumannii; assay: Antimicrobial activity against Acinetobacter baumannii isolate 7 at pH 5.8
Method in brief: (§5)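 Agar dilution MIC on Mueller-Hinton agar acidified to pH 5.8 with HCl before the antibiotic-containing plates were poured. Agar pH was checked after solidifying. Plates were made the same day from fresh medium. Both fluoroquinolones were tested simultaneously against A. baumannii isolates with characterized gyrA/parC genes. MICs are in μg/ml.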

[7] = test system: Acinetobacter baumannii; assay: Antimicrobial activity against Acinetobacter baumannii isolate 18 at pH 7.2; method in brief: as §2
[8] = test system: Acinetobacter baumannii; assay: Antimicrobial activity against Acinetobacter baumannii isolate 10 at pH 7.2; method in brief: as §2
[9] = test system: Acinetobacter baumannii; assay: Antimicrobial activity against Acinetobacter baumannii isolate 48 harboring GyrA Ser83-Leu and ParC Ser80-Leu mutation at pH 7.2; method in brief: as §1
[10] = test system: Acinetobacter baumannii; assay: Antimicrobial activity against Acinetobacter baumannii isolate 58 harboring GyrA Ser83-Leu and ParC Ser80-Leu mutation at pH 7.2; method in brief: as §4
[11] = test system: Acinetobacter baumannii; assay: Antimicrobial activity against Acinetobacter baumannii isolate 42 harboring GyrA Ser83-Leu mutation at pH 7.2; method in brief: as §1
[12] = test system: Acinetobacter baumannii; assay: Antimicrobial activity against Acinetobacter baumannii isolate 20 harboring GyrA Ser83-Leu mutation at pH 7.2; method in brief: as §2
[13] = test system: Acinetobacter baumannii; assay: Antimicrobial activity against Acinetobacter baumannii isolate 3 at pH 7.2; method in brief: as §2
[14] = test system: Acinetobacter baumannii; assay: Antimicrobial activity against Acinetobacter baumannii isolate 20 harboring GyrA Ser83-Leu mutation at pH 5.8; method in brief: as §3
[15] = test system: Acinetobacter baumannii; assay: Antimicrobial activity against Acinetobacter baumannii isolate 55 harboring GyrA Ser83-Leu and ParC Ser80-Leu mutation at pH 7.2; method in brief: as §4
[16] = test system: Acinetobacter baumannii; assay: Antimicrobial activity against Acinetobacter baumannii isolate 30 harboring GyrA Ser83-Leu mutation at pH 7.2; method in brief: as §2
[17] = test system: Acinetobacter baumannii; assay: Antimicrobial activity against Acinetobacter baumannii isolate 17 at pH 7.2; method in brief: as §2
[18] = test system: Acinetobacter baumannii; assay: Antimicrobial activity against Acinetobacter baumannii isolate 37 harboring GyrA Ser83-Leu mutation at pH 7.2; method in brief: as §1
[19] = test system: Acinetobacter baumannii; assay: Antimicrobial activity against Acinetobacter baumannii isolate 11 at pH 5.8; method in brief: as §3
[20] = test system: Acinetobacter baumannii; assay: Antimicrobial activity against Acinetobacter baumannii isolate 6 at pH 7.2; method in brief: as §4
[21] = test system: Acinetobacter baumannii; assay: Antimicrobial activity against Acinetobacter baumannii isolate 5 at pH 7.2; method in brief: as §1
[22] = test system: Acinetobacter baumannii; assay: Antimicrobial activity against Acinetobacter baumannii isolate 22 harboring GyrA Ser83-Leu mutation at pH 5.8; method in brief: as §3
[23] = test system: Acinetobacter baumannii; assay: Antimicrobial activity against Acinetobacter baumannii isolate 32 harboring GyrA Ser83-Leu mutation at pH 5.8; method in brief: as §1
[24] = test system: Acinetobacter baumannii; assay: Antimicrobial activity against Acinetobacter baumannii isolate 57 harboring GyrA Ser83-Leu and ParC Ser80-Phe mutation at pH 5.8; method in brief: as §5
[25] = test system: Acinetobacter baumannii; assay: Antimicrobial activity against Acinetobacter baumannii isolate 29 harboring GyrA Ser83-Leu mutation at pH 5.8; method in brief: as §3
[26] = test system: Acinetobacter baumannii; assay: Antimicrobial activity against Acinetobacter baumannii isolate 28 harboring GyrA Ser83-Leu mutation at pH 5.8; method in brief: as §3
[27] = test system: Acinetobacter baumannii; assay: Antimicrobial activity against Acinetobacter baumannii isolate 17 at pH 5.8; method in brief: as §3
[28] = test system: Acinetobacter baumannii; assay: Antimicrobial activity against Acinetobacter baumannii isolate 43 harboring GyrA Ser83-Leu mutation at pH 7.2; method in brief: as §1
[29] = test system: Acinetobacter baumannii; assay: Antimicrobial activity against Acinetobacter baumannii isolate 54 harboring GyrA Ser83-Leu and ParC Ser80-Leu mutation at pH 5.8; method in brief: as §1
[30] = test system: Acinetobacter baumannii; assay: Antimicrobial activity against Acinetobacter baumannii isolate 54 harboring GyrA Ser83-Leu and ParC Ser80-Leu mutation at pH 7.2; method in brief: as §1
[31] = test system: Acinetobacter baumannii; assay: Antimicrobial activity against Acinetobacter baumannii isolate 39 harboring GyrA Ser83-Leu mutation at pH 5.8; method in brief: as §1
[32] = test system: Acinetobacter baumannii; assay: Antimicrobial activity against Acinetobacter baumannii isolate 15 at pH 5.8; method in brief: as §3
[33] = test system: Acinetobacter baumannii; assay: Antimicrobial activity against Acinetobacter baumannii isolate 29 harboring GyrA Ser83-Leu mutation at pH 7.2; method in brief: as §2
[34] = test system: Acinetobacter baumannii; assay: Antimicrobial activity against Acinetobacter baumannii isolate 19 harboring GyrA Ser83-Leu mutation at pH 7.2; method in brief: as §2
[35] = test system: Acinetobacter baumannii; assay: Antimicrobial activity against Acinetobacter baumannii isolate 53 harboring GyrA Ser83-Leu and ParC Ser80-Leu mutation at pH 5.8; method in brief: as §1
[36] = test system: Acinetobacter baumannii; assay: Antimicrobial activity against Acinetobacter baumannii isolate 51 harboring GyrA Ser83-Leu and ParC Ser80-Leu mutation at pH 5.8; method in brief: as §1
[37] = test system: Acinetobacter baumannii; assay: Antimicrobial activity against Acinetobacter baumannii isolate 48 harboring GyrA Ser83-Leu and ParC Ser80-Leu mutation at pH 5.8; method in brief: as §1
[38] = test system: Acinetobacter baumannii; assay: Antimicrobial activity against Acinetobacter baumannii isolate 37 harboring GyrA Ser83-Leu mutation at pH 5.8; method in brief: as §1
[39] = test system: Acinetobacter baumannii; assay: Antimicrobial activity against Acinetobacter baumannii isolate 56 harboring GyrA Ser83-Leu and ParC Ser80-Leu mutation at pH 5.8; method in brief: as §5
[40] = test system: Acinetobacter baumannii; assay: Antimicrobial activity against adeB overexpressing Acinetobacter baumannii isolate 67 harboring GyrA Ser83-Leu and ParC Ser80-Leu mutation at pH 5.8; method in brief: as §5
[41] = test system: Acinetobacter baumannii; assay: Antimicrobial activity against Acinetobacter baumannii isolate 32 harboring GyrA Ser83-Leu mutation at pH 7.2; method in brief: as §1

## O=C(O)c1cn(C2CC2)c2cc(N3CCNCC3)c(F)cc2c1=O [CIPROFLOXACIN]
[1]
  MIC: > 128 µg/mL
[2]
  MIC: 4 µg/mL (≈ 12.1 µM)
[3]
  MIC: 32 µg/mL (≈ 96.6 µM)
[4]
  MIC: > 128 µg/mL
[5]
  MIC: 32 µg/mL (≈ 96.6 µM)
[6]
  MIC: 2 µg/mL (≈ 6.04 µM)
[7]
  MIC: 1 µg/mL (≈ 3.02 µM)
[8]
  MIC: 0.25 µg/mL (≈ 0.754 µM)
[9]
  MIC: 128 µg/mL (≈ 386 µM)
[10]
  MIC: 128 µg/mL (≈ 386 µM)
[11]
  MIC: 16 µg/mL (≈ 48.3 µM)
[12]
  MIC: 2 µg/mL (≈ 6.04 µM)
[13]
  MIC: 0.12 µg/mL (≈ 0.362 µM)
[14]
  MIC: 4 µg/mL (≈ 12.1 µM)
[15]
  MIC: 128 µg/mL (≈ 386 µM)
[16]
  MIC: 8 µg/mL (≈ 24.1 µM)
[17]
  MIC: 1 µg/mL (≈ 3.02 µM)
[18]
  MIC: 16 µg/mL (≈ 48.3 µM)
[19]
  MIC: 4 µg/mL (≈ 12.1 µM)
[20]
  MIC: 0.12 µg/mL (≈ 0.362 µM)
[21]
  MIC: 0.12 µg/mL (≈ 0.362 µM)
[22]
  MIC: 32 µg/mL (≈ 96.6 µM)
[23]
  MIC: 32 µg/mL (≈ 96.6 µM)
[24]
  MIC: > 128 µg/mL
[25]
  MIC: 32 µg/mL (≈ 96.6 µM)
[26]
  MIC: 32 µg/mL (≈ 96.6 µM)
[27]
  MIC: 4 µg/mL (≈ 12.1 µM)
[28]
  MIC: 32 µg/mL (≈ 96.6 µM)
[29]
  MIC: > 128 µg/mL
[30]
  MIC: 128 µg/mL (≈ 386 µM)
[31]
  MIC: > 128 µg/mL
[32]
  MIC: 4 µg/mL (≈ 12.1 µM)
[33]
  MIC: 4 µg/mL (≈ 12.1 µM)
[34]
  MIC: 1 µg/mL (≈ 3.02 µM)
[35]
  MIC: > 128 µg/mL
[36]
  MIC: > 128 µg/mL
[37]
  MIC: > 128 µg/mL
[38]
  MIC: 128 µg/mL (≈ 386 µM)
[39]
  MIC: > 128 µg/mL
[40]
  MIC: > 128 µg/mL
[41]
  MIC: 16 µg/mL (≈ 48.3 µM)

## N#Cc1c(N2C[C@@H]3NCCO[C@H]3C2)c(F)cc2c(=O)c(C(=O)O)cn(C3CC3)c12 [FINAFLOXACIN]
[1]
  MIC: 2 µg/mL (≈ 5.02 µM)
[2]
  MIC: 1 µg/mL (≈ 2.51 µM)
[3]
  MIC: 0.5 µg/mL (≈ 1.26 µM)
[4]
  MIC: 64 µg/mL (≈ 161 µM)
[5]
  MIC: 1 µg/mL (≈ 2.51 µM)
[6]
  MIC: 0.06 µg/mL (≈ 0.151 µM)
[7]
  MIC: 1 µg/mL (≈ 2.51 µM)
[8]
  MIC: 0.25 µg/mL (≈ 0.628 µM)
[9]
  MIC: 16 µg/mL (≈ 40.2 µM)
[10]
  MIC: 64 µg/mL (≈ 161 µM)
[11]
  MIC: 16 µg/mL (≈ 40.2 µM)
[12]
  MIC: 1 µg/mL (≈ 2.51 µM)
[13]
  MIC: 0.12 µg/mL (≈ 0.301 µM)
[14]
  MIC: 0.06 µg/mL (≈ 0.151 µM)
[15]
  MIC: 32 µg/mL (≈ 80.3 µM)
[16]
  MIC: 8 µg/mL (≈ 20.1 µM)
[17]
  MIC: 1 µg/mL (≈ 2.51 µM)
[18]
  MIC: 16 µg/mL (≈ 40.2 µM)
[19]
  MIC: 0.06 µg/mL (≈ 0.151 µM)
[20]
  MIC: 0.25 µg/mL (≈ 0.628 µM)
[21]
  MIC: 0.25 µg/mL (≈ 0.628 µM)
[22]
  MIC: 1 µg/mL (≈ 2.51 µM)
[23]
  MIC: 1 µg/mL (≈ 2.51 µM)
[24]
  MIC: 4 µg/mL (≈ 10 µM)
[25]
  MIC: 4 µg/mL (≈ 10 µM)
[26]
  MIC: 1 µg/mL (≈ 2.51 µM)
[27]
  MIC: 0.12 µg/mL (≈ 0.301 µM)
[28]
  MIC: 16 µg/mL (≈ 40.2 µM)
[29]
  MIC: 4 µg/mL (≈ 10 µM)
[30]
  MIC: 32 µg/mL (≈ 80.3 µM)
[31]
  MIC: 2 µg/mL (≈ 5.02 µM)
[32]
  MIC: 0.12 µg/mL (≈ 0.301 µM)
[33]
  MIC: 32 µg/mL (≈ 80.3 µM)
[34]
  MIC: 0.5 µg/mL (≈ 1.26 µM)
[35]
  MIC: 2 µg/mL (≈ 5.02 µM)
[36]
  MIC: 2 µg/mL (≈ 5.02 µM)
[37]
  MIC: 2 µg/mL (≈ 5.02 µM)
[38]
  MIC: 2 µg/mL (≈ 5.02 µM)
[39]
  MIC: 4 µg/mL (≈ 10 µM)
[40]
  MIC: 4 µg/mL (≈ 10 µM)
[41]
  MIC: 16 µg/mL (≈ 40.2 µM)

Reference: ChEMBL document CHEMBL1255410, “Activity of the investigational fluoroquinolone finafloxacin against ciprofloxacin-sensitive and -resistant Acinetobacter baumannii isolates” (2010)
